ChEMBL document CHEMBL2380293, “Design, synthesis, and biological evaluation of novel histone deacetylase 1 inhibitors through click chemistry” (Bioorg Med Chem Lett, 2013)
The source made the active and inactive calls. No cut-off for these calls is given here.

Each molecule was assayed on DU-145 (assay: Growth inhibition of human DU145 cells by MTT assay). Conditions: not given.
Type: functional

Row | SMILES | GI50
1 | O=C(CCCCc1cn(Cc2ccc3ccccc3c2)nn1)NO | 7.23 µM

What follows are molecules tested on DU-145 (assay: Growth inhibition of human DU145 cells at 10 uM by MTT assay). Conditions: not given.
Type: functional, cell-based
In short: (§1)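 MTT cell growth read-out, with SAHA as the positive control. GI50 values are means of three experiments. 10 μM was the concentration tested for scoring absence of activity.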

Row | SMILES | growth inhibition (GI)
2 | Cc1cc(C)cc(Cn2cc(CCCCC(=O)NO)nn2)c1 | inactive
3 | O=C(CCCCc1cn(Cc2ccc(F)c(Cl)c2)nn1)NO | inactive
4 | COc1cc(Br)c(Cn2cc(CCCCC(=O)NO)nn2)cc1OC | inactive
5 | O=C(CCCCn1cc(-c2ccccc2)nn1)NO | inactive
6 | O=C(CCCCc1cn(Cc2ccccc2Br)nn1)NO | inactive
7 | O=C(CCCCc1cn(Cc2cccc(Br)c2)nn1)NO | inactive

What follows are molecules tested on HUVEC (assay: Growth inhibition of HUVEC at 10 uM by MTT assay). Conditions: Homo sapiens.
Type: functional, cell-based
In short: as §1

Row | SMILES | growth inhibition (GI)
8 | Cc1cc(C)cc(Cn2cc(CCCCC(=O)NO)nn2)c1 | inactive
9 | O=C(CCCCc1cn(Cc2ccc(F)c(Cl)c2)nn1)NO | inactive
10 | COc1cc(Br)c(Cn2cc(CCCCC(=O)NO)nn2)cc1OC | inactive
11 | O=C(CCCCn1cc(-c2ccccc2)nn1)NO | inactive
12 | O=C(CCCCc1cn(Cc2cccc(Br)c2)nn1)NO | inactive
13 | O=C(CCCCc1cn(Cc2ccc3ccccc3c2)nn1)NO | inactive

The molecules below were run on A-431 (assay: Growth inhibition of human A431 cells at 10 uM by MTT assay). Conditions: not given.
Type: functional, cell-based
In short: as §1

Row | SMILES | growth inhibition (GI)
14 | Cc1cc(C)cc(Cn2cc(CCCCC(=O)NO)nn2)c1 | inactive
15 | O=C(CCCCn1cc(-c2ccccc2)nn1)NO | inactive
16 | O=C(CCCCc1cn(Cc2ccccc2Br)nn1)NO | inactive
17 | O=C(CCCCc1cn(Cc2cccc(Br)c2)nn1)NO | inactive

Each molecule was assayed on HT-1080 (assay: Growth inhibition of human HT1080 cells at 10 uM by MTT assay). Conditions: not given.
Type: functional, cell-based
In short: as §1

Row | SMILES | growth inhibition (GI)
18 | COc1cc(Br)c(Cn2cc(CCCCC(=O)NO)nn2)cc1OC | inactive
19 | O=C(CCCCn1cc(-c2ccccc2)nn1)NO | inactive
20 | O=C(CCCCc1cn(Cc2ccccc2Br)nn1)NO | inactive

These molecules were tested on A-431 (assay: Growth inhibition of human A431 cells by MTT assay). Conditions: not given.
Type: functional

Row | SMILES | GI50
21 | COc1cc(Br)c(Cn2cc(CCCCC(=O)NO)nn2)cc1OC | 17.3 µM
22 | O=C(CCCCc1cn(Cc2ccc3ccccc3c2)nn1)NO | 5.68 µM

The molecules below were run on HT-1080 (assay: Growth inhibition of human HT1080 cells by MTT assay). Conditions: Homo sapiens, HT-1080.
Type: functional
In short: as §1

Row | SMILES | GI50
23 | Cc1cc(C)cc(Cn2cc(CCCCC(=O)NO)nn2)c1 | 8.65 µM
24 | O=C(CCCCc1cn(Cc2ccc(F)c(Cl)c2)nn1)NO | 10.2 µM
25 | O=C(CCCCc1cn(Cc2cccc(Br)c2)nn1)NO | 6.65 µM
26 | O=C(CCCCc1cn(Cc2ccc3ccccc3c2)nn1)NO | 4.61 µM

The molecules below were run on A549 (assay: Growth inhibition of human A549 cells by MTT assay). Conditions: not given.
Type: functional

Row | SMILES | GI50
27 | O=C(CCCCn1cc(-c2ccccc2)nn1)NO | 7.69 µM

These molecules were tested on A549 (assay: Growth inhibition of human A549 cells at 10 uM by MTT assay). Conditions: not given.
Type: functional, cell-based
In short: as §1

Row | SMILES | growth inhibition (GI)
28 | Cc1cc(C)cc(Cn2cc(CCCCC(=O)NO)nn2)c1 | inactive
29 | O=C(CCCCc1cn(Cc2ccc(F)c(Cl)c2)nn1)NO | inactive
30 | COc1cc(Br)c(Cn2cc(CCCCC(=O)NO)nn2)cc1OC | inactive
31 | O=C(CCCCc1cn(Cc2ccccc2Br)nn1)NO | inactive
32 | O=C(CCCCc1cn(Cc2cccc(Br)c2)nn1)NO | inactive
33 | O=C(CCCCc1cn(Cc2ccc3ccccc3c2)nn1)NO | inactive

Each molecule was assayed on BGC-823 (assay: Growth inhibition of human BGC823 cells at 10 uM by MTT assay). Conditions: not given.
Type: functional, cell-based
In short: as §1

Row | SMILES | growth inhibition (GI)
34 | Cc1cc(C)cc(Cn2cc(CCCCC(=O)NO)nn2)c1 | inactive
35 | O=C(CCCCc1cn(Cc2ccc(F)c(Cl)c2)nn1)NO | inactive
36 | COc1cc(Br)c(Cn2cc(CCCCC(=O)NO)nn2)cc1OC | inactive
37 | O=C(CCCCn1cc(-c2ccccc2)nn1)NO | inactive
38 | O=C(CCCCc1cn(Cc2ccccc2Br)nn1)NO | inactive
39 | O=C(CCCCc1cn(Cc2cccc(Br)c2)nn1)NO | inactive

The molecules below were run on BGC-823 (assay: Growth inhibition of human BGC823 cells by MTT assay). Conditions: not given.
Type: functional

Row | SMILES | GI50
40 | O=C(CCCCc1cn(Cc2ccc3ccccc3c2)nn1)NO | 6.64 µM

Each molecule was assayed on HeLa (assay: Growth inhibition of human HeLa cells at 10 uM by MTT assay). Conditions: not given.
Type: functional, cell-based
In short: as §1

Row | SMILES | growth inhibition (GI)
41 | Cc1cc(C)cc(Cn2cc(CCCCC(=O)NO)nn2)c1 | inactive
42 | O=C(CCCCc1cn(Cc2ccc(F)c(Cl)c2)nn1)NO | inactive
43 | COc1cc(Br)c(Cn2cc(CCCCC(=O)NO)nn2)cc1OC | inactive
44 | O=C(CCCCn1cc(-c2ccccc2)nn1)NO | inactive
45 | O=C(CCCCc1cn(Cc2ccccc2Br)nn1)NO | inactive
46 | O=C(CCCCc1cn(Cc2cccc(Br)c2)nn1)NO | inactive
47 | O=C(CCCCc1cn(Cc2ccc3ccccc3c2)nn1)NO | inactive

These molecules were tested against T1, Histone deacetylase 7 (Homo sapiens) (UniProt Q8WUI4) (assay: Inhibition of human recombinant HDAC7 at 10 uM incubated for 10 mins prior to substrate addition measured after 60 mins by spectrophotometric analysis). Conditions: not given.
T1 sequence (whole entry): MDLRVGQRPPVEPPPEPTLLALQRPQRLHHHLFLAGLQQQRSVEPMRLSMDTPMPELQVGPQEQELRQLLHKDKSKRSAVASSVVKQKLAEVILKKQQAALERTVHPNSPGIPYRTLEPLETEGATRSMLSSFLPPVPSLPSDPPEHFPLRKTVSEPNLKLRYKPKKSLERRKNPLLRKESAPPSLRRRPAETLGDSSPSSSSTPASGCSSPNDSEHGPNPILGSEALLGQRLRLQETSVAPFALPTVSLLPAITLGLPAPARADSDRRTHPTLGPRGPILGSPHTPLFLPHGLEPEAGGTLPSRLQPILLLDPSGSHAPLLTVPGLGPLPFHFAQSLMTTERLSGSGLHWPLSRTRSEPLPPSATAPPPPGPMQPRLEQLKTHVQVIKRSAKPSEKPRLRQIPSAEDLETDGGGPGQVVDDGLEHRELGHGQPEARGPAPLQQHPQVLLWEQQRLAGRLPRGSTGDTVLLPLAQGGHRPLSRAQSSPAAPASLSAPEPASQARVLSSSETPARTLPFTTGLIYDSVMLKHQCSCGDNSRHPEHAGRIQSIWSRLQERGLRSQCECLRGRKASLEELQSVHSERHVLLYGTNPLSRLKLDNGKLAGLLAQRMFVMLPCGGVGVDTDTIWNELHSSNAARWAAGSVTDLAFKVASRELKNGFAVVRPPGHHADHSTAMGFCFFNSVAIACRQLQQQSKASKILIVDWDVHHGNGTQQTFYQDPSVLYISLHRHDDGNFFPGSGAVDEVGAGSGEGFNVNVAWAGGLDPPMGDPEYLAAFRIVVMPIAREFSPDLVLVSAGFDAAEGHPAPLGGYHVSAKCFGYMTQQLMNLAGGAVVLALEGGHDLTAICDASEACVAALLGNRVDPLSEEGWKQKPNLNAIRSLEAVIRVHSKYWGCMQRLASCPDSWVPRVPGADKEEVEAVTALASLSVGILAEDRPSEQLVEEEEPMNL
In short: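 Enzyme IC50 values are means of three experiments, with SAHA run as the positive control. Absence of activity was judged at 10 μM.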

Row | SMILES | inhibition
48 | Cc1cc(C)cc(Cn2cc(CCCCC(=O)NO)nn2)c1 | inactive
49 | O=C(CCCCc1cn(Cc2ccc(F)c(Cl)c2)nn1)NO | inactive
50 | COc1cc(Br)c(Cn2cc(CCCCC(=O)NO)nn2)cc1OC | inactive
51 | O=C(CCCCc1cn(Cc2cccc(Br)c2)nn1)NO | inactive

Second part, the molecule after the results:

Row | inhibition | SMILES
52 | inactive | O=C(CCCCc1cn(Cc2ccccc2Br)nn1)NO
53 | inactive | O=C(CCCCc1cn(Cc2ccc3ccccc3c2)nn1)NO

What follows are molecules tested against Histone deacetylase 1 (Homo sapiens, UniProt Q13547) (assay: Inhibition of human recombinant HDAC1 incubated for 10 mins prior to substrate addition measured after 60 mins by spectrophotometric analysis). Conditions: not given.
Histone deacetylase 1, sequence (Q13547 whole entry): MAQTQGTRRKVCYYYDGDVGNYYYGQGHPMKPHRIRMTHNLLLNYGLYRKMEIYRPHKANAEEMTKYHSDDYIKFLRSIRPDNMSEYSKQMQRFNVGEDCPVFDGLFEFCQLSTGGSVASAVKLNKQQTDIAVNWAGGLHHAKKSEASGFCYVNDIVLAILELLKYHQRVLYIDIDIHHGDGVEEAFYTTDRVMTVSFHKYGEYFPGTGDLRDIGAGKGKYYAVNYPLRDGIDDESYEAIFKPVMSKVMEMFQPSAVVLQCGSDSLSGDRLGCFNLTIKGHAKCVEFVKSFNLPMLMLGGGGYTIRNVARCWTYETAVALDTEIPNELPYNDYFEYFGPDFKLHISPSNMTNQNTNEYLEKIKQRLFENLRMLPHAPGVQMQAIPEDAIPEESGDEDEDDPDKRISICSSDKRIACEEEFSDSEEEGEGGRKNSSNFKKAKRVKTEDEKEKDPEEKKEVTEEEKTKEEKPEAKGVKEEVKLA

Row | SMILES | IC50
54 | Cc1cc(C)cc(Cn2cc(CCCCC(=O)NO)nn2)c1 | 0.269 µM
55 | O=C(CCCCc1cn(Cc2ccc(F)c(Cl)c2)nn1)NO | 0.649 µM
56 | COc1cc(Br)c(Cn2cc(CCCCC(=O)NO)nn2)cc1OC | 0.862 µM
57 | O=C(CCCCc1cn(Cc2cccc(Br)c2)nn1)NO | 0.396 µM

Next, values leading:

Row | IC50 | SMILES
58 | 5.13 µM | O=C(CCCCn1cc(-c2ccccc2)nn1)NO
59 | 3.58 µM | O=C(CCCCc1cn(Cc2ccccc2Br)nn1)NO
60 | 0.107 µM | O=C(CCCCc1cn(Cc2ccc3ccccc3c2)nn1)NO
